# Tests used:
# [1] = Inhibitory activity against human cytosolic phosphoenolpyruvate carboxykinase (PEPCK) enzyme
# In short: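 Recombinant human cytosolic GST-PEPCK at room temperature in 30 mM potassium phosphate pH 7.6 with 0.3 mM GTP, 0.3 mM OAA, 3 mM MgCl2, 0.075 mM MnCl2, 1 mM DTT, 0.2 mM ADP, 1 mM NADH and 1 mg/mL BSA. Coupled to pyruvate kinase and lactate dehydrogenase (0.9 U/mL each). Absorbance change at 340 read over 20 min. Eight concentrations in duplicate, averaged; IC50 derived.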
# [2] = Inhibitory activity against human cytosolic phosphoenolpyruvate carboxykinase (PEPCK) enzyme at a concentration of 25 uM
# In short: (§1)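 The same coupled GST-PEPCK assay was run in 30 mM potassium phosphate pH 7.6 at room temperature. It used 0.3 mM each of GTP and OAA, plus Mg2+/Mn2+, ADP, NADH and BSA, with pyruvate kinase and lactate dehydrogenase coupling. Rate was read at 340 over 20 min. Percent inhibition is given at the highest concentration tested, as the duplicate average.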
# [3] = Inhibitory activity against human cytosolic phosphoenolpyruvate carboxykinase (PEPCK) enzyme at a concentration of 500 uM; in short: as §1
Compound,IC50 [1] [µM],other results
CCCCn1c(=O)n(Cc2ccccc2F)c(=O)c2[nH]c(Cc3ccc(NC(C)=O)cc3)nc21,2.11,
C=CCn1c(=O)c2[nH]c(Cc3ccccc3)nc2n(CCCC)c1=O,,inhibition [2]: 29%
CCCCn1c(=O)n(Cc2cccc(F)c2)c(=O)c2[nH]c(Cc3ccc(NC(C)=O)cc3)nc21,,inhibition [2]: 46%
C=CCn1c(=O)c2[nH]c(Cc3ccc(N)cc3)nc2n(CCCC)c1=O,37,
CCCCn1c(=O)n(Cc2ccccc2)c(=O)c2[nH]c(Cc3ccc(NC(C)=O)cc3)nc21,8.15,
C=CCn1c(=O)c2[nH]cnc2n(CCCC)c1=O,,inhibition [3]: 39%
C=CCn1c(=O)c2c(nc(C)n2CC)n(CCCC)c1=O,,inhibition [3]: 34%
C=CCn1c(=O)c2[nH]c(-c3ccc(NC(C)=O)cc3)nc2n(CCCC)c1=O,,inhibition [3]: 1.7%
CCCCn1c(=O)n(CCOC)c(=O)c2[nH]c(Cc3ccc(NC(C)=O)cc3)nc21,,inhibition [2]: 36%

# The next lines start with results.
IC50 [1] [µM],Compound,other results
225,C=CCn1c(=O)c2[nH]c(C)nc2n(CCCC)c1=O,
100,C=CCn1c(=O)c2[nH]c(CC)nc2n(CCCC)c1=O,
375,CCCCn1c(=O)n(CCC)c(=O)c2[nH]c(C)nc21,

# — ChEMBL document CHEMBL1136302, “Modified 3-alkyl-1,8-dibenzylxanthines as GTP-competitive inhibitors of phosphoenolpyruvate carboxykinase” (Bioorg Med Chem Lett, 2003)
